The test system of one data set is K562. As to the kind of experiment: Growth inhibition of human K562 cells after 24 to 72 hrs by MTT assay. In kind it is functional, cell-based. In short, it runs like this:
(§1)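 Leukemic lines in medium with 50 µM β-mercaptoethanol, 25 mM Hepes pH 7.4, antibiotics and 10% heat-inactivated FCS (Daudi 20% FCS; Lucena-1 kept with 60 nM vincristine to maintain MDR phenotype). Cells exposed to compound for 24, 48 or 72 h. Viability by MTT: 3 h at 37 °C, DMSO solubilisation, absorbance at 490 nm.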

The test system of another data set is HL-60. As to the kind of experiment: Growth inhibition of human HL60 cells after 72 hrs by MTT assay. Conditions: HL-60, 72 h. In kind it is functional, cell-based. In short, it runs like this: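 2 × 10⁴ cells/mL seeded in drug-free medium or medium with a range of compound concentrations, 72 h at 37 °C, 5% CO₂. MTT read-out: 3 h incubation, formazan dissolved in DMSO, A490. IC50 = concentration inhibiting growth by 50%. Mean of three independent experiments, triplicate wells.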
In general terms: Tetrazolium assays rely on reduction of a dye to a coloured formazan, in cell work by metabolically active cells.

The next data set deals with NCI-H460. In words: Growth inhibition of human H460 cells after 72 hrs by MTT assay. Format: functional, cell-based. Conditions: NCI-H460, 72 h. In short, it runs like this:
(§2)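 Adherent lung cancer cells allowed to attach 24 h, then exposed to compound. 2 × 10⁴ cells/mL in drug-free or compound-containing medium, 72 h at 37 °C, 5% CO₂. MTT added, 3 h at 37 °C, formazan dissolved in DMSO, absorbance at 490 nm. IC50 from three independent experiments, each concentration in triplicate.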

A further data set has as its system Daudi. As to the kind of experiment: Growth inhibition of human Daudi cells after 24 to 72 hrs by MTT assay. Format: functional, cell-based. In short, it runs like this: as §1
For data set [1], the system named is PBMC. As to the kind of experiment: Growth inhibition of phytohemagglutinin-activated human PBMC cells after 24 to 72 hrs by MTT assay. Format: cell-based.
The test system of a further data set is A549. As to the kind of experiment: Growth inhibition of human A549 cells after 72 hrs by MTT assay. Conditions: A549, 72 h. Format: functional, cell-based. In short, it runs like this: as §2
The nature of data set [2]: Growth inhibition of human K562-Lucena 1 cells after 24 to 72 hrs by MTT assay. Format: functional. In short, it runs like this: as §1
For another data set, the system named is Raji. In words: Growth inhibition of human Raji cells after 24 to 72 hrs by MTT assay. Format: functional, cell-based. In short, it runs like this:
as §1

Data set [3] deals with PBMC. In words: Antiinflammatory activity in human PBMC assessed reduction of LPS-stimulated TNFalpha production at 25 uM after 2 hrs by ELISA. In kind it is functional, cell-based. In short, it runs like this: (§3)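 PBMC at 10⁶ cells/mL stimulated with 2 µg/mL E. coli 055:B5 LPS for 2 h at 37 °C, 5% CO₂, co-incubated with vehicle (0.5% DMSO in RPMI 1640) or compound at several concentrations. TNF-α measured in supernatants. Three experiments, mean ± SEM.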
For orientation: An ELISA detects its analyte on a solid surface through an enzyme-linked reagent.

A further data set deals with Jurkat. As to the kind of experiment: Growth inhibition of human Jurkat cells after 24 to 72 hrs by MTT assay. In kind it is functional, cell-based. In short, it runs like this:
as §1

The nature of data set [4]: Toxicity in LPS-stimulated human PBMC cells assessed as cell viability at 100 uM. In kind it is cell-based.
Data set [5] deals with PBMC. In words: Antiinflammatory activity in human PBMC assessed inhibition of LPS-stimulated TNFalpha production at 100 uM after 2 hrs by ELISA. Format: functional. In short, it runs like this:
as §3

A short description of data set [6]: Growth inhibition of human GLC4 cells after 72 hrs by MTT assay. In kind it is functional, cell-based. Conditions: GLC4, 72 h. In short, it runs like this:
as §2

Activity calls are given as the source filed them. The rule behind the calls is not given here. Bounds are passed on as bounds.

In general, IC50 refers to the concentration that gives 50% inhibition. The inhibition is the change of the read-out against control, counted positive when it falls. In general, viability refers to a per cent measure of how many cells are alive, often set against a control.

For `COc1cc2c(cc1O)[C@H]1COC3=C(C(=O)c4ccccc4C3=O)[C@H]1O2` (racemic), half-maximal inhibition with K562 (IC50) required 2.18 µM.

`O=C1C2=C(C(=O)c3ccccc31)[C@H]1Oc3ccc([N+](=O)[O-])cc3[C@H]1CO2` (racemic): the IC50 is 3.48 µM with K562 and 0.4 µM with HL-60.

Regarding `O=C1C2=C(C(=O)c3ccccc31)[C@H]1Oc3ccc(Br)cc3[C@H]1CO2` (racemic), the figures for the half-maximal inhibitory concentration (IC50) in the data set on K562 and in the data set with HL-60 were 5.7 µM and 4.87 µM, respectively.

On to `O=C1C2=C(OC[C@@H]3c4cc5c(cc4O[C@H]23)OCO5)C(=O)c2c1ccc(O)c2O`, for which the IC50 in the data set on K562 stood at 2.95 µM; in the data set with HL-60, 2.1 µM.

As for `O=C1C2=C(C(=O)c3ccccc31)[C@H]1Oc3ccc(Cl)cc3[C@H]1CO2` (racemic), the figures for the IC50 in the data set on K562 and with HL-60 were 6.77 µM and 4.87 µM, respectively.

In the case of `O=C1C2=C(C(=O)c3ccccc31)[C@H]1Oc3ccccc3[C@H]1CO2` [PTEROCARPANQUINONE], the IC50 in the data set with NCI-H460 was 12.9 µM; in the data set with Daudi, 3.1 µM; with PBMC [1] it was over 20 µM; in the data set on A549, 11.2 µM; in data set [2] it was 2.75 µM; with K562 it was 1.67 µM. Further, the concentration for half-maximal inhibition (IC50) was 3.32 µM in the data set on Raji, 6.77 µM in the data set on Jurkat, 5.17 µM in data set [6] and 2 µM in the data set on HL-60. The inhibition result in the data set on PBMC [3] is “Active”. Besides, the viability at 100 µM in data set [4] was over 70%. In addition, in the data set on PBMC [5], 100 µM produced 100% inhibition.

Regarding `CO[C@@]12[C@H](COC(N)=O)C3=C(C(=O)C(C)=C(N)C3=O)N1C[C@@H]1N[C@@H]12` [MITOMYCIN], the concentration for half-maximal inhibition (IC50) worked out at 0.45 µM with Daudi, 4.03 µM in the data set with PBMC [1], 2.75 µM in data set [2] and 0.47 µM in the data set with K562.

Source of the values: ChEMBL document CHEMBL1156927, “New pterocarpanquinones: synthesis, antineoplasic activity on cultured human malignant cell lines and TNF-alpha modulation in human PBMC cells” (Bioorg Med Chem, 2010).
